Measured values collected from several papers.
Lines come from different studies, so protocols differ.
PMV: Plasmepsin V (PMV, Plasmodium falciparum, UniProt Q8I6Z5)
PADI1: Protein-arginine deiminase type-1 (PADI1, Homo sapiens, UniProt Q9ULC6)

Compound | target | effect on | action | method | concentration | endpoint | result
Cc1ccccc1CNC(=O)[C@H]1N(C(=O)[C@@H](O)[C@H](Cc2ccccc2)NC(=O)c2cccc(O)c2C)CSC1(C)C | PMV | enzyme activity | inhibitor | fluorescence | 10 µM | activity vs control | 73%
CCOC(=O)[C@H](CCCN=C(N)N)NC(=O)c1ccccc1 | PADI1 | enzyme activity | substrate | – | – | Km | 190 µM
CCN(CC)CCCC[C@H](NC(=O)[C@H](CC(C)C)NC(=O)[C@H](C)NC(=O)[C@H](Cc1ccccc1)NC(=O)c1ccc(C(C)(C)C)cc1)C(=O)N[C@@H](CO)C(=O)OC | ATPase family AAA domain-containing protein 2, bromodomain (ATAD2, Homo sapiens, UniProt Q6PL18) | thermal stability | – | DSF | 25 µM | ΔTm | -0.62 °C
C#Cc1n[nH]c2c(-c3cn(C(C)c4ccccn4)c(=O)[nH]c3=O)cc(F)cc12 (stereo not shown) | Dual specificity tyrosine-phosphorylation-regulated kinase 2 (DYRK2, Homo sapiens, UniProt Q92630) | enzyme activity | inhibitor | – | 1 µM | inhibition | -7.1%
CC(C)C[C@H](CC(=O)NO)C(=O)N[C@H](C(=O)N[C@@H](C)C(=O)NCCN)C(C)(C)C | Disintegrin and metalloproteinase domain-containing protein 17 (ADAM17, Homo sapiens, UniProt P78536) | enzyme activity | inhibitor | – | 1 µM | inhibition | 13%
COC(=O)[C@H](CCCNC(=N)N)NC(=O)c1ccccc1 | PADI1 | enzyme activity | substrate | – | – | Km | 370 µM
COc1ncccc1-c1cnn2ccc(N3CCN(C(=O)OC(C)C)CC3)nc12 | Serine/threonine-protein kinase 32B (STK32B, Homo sapiens, UniProt Q9NY57) | binding | – | competition with immobilised ligand | 1 µM | remaining binding | 98%
Cc1cccc(C)c1OCC(=O)N[C@@H](Cc1ccccc1)[C@H](O)C(=O)N1CSC(C)(C)[C@H]1C(=O)N[C@H]1c2ccccc2C[C@H]1O | PMV | enzyme activity | inhibitor | fluorescence | 10 µM | activity vs control | 77%
Nc1ncc(-c2nc(N3CCOCC3)nc(N3CCOCC3)n2)c(C(F)F)n1 | Phosphatidylinositol 4,5-bisphosphate 3-kinase catalytic subunit alpha isoform (PIK3CA, Homo sapiens, UniProt P42336, H1047L) | binding | – | competition with immobilised ligand | 10 µM | remaining binding | 0%
Cc1nn(C)cc1-c1nc2c(N3CCN(Cc4ccc(Cl)cc4)CC3)c(Cl)cnc2[nH]1 | Activin receptor type-1-like (ACVRL1, Homo sapiens, UniProt P37023) | binding | – | competition with immobilised ligand | 1 µM | remaining binding | 100%
